Test results reported in ChEMBL document CHEMBL1145823, “Docking and database screening reveal new classes of Plasmodium falciparum dihydrofolate reductase inhibitors” (J Med Chem, 2003).
Converted amounts (≈) assume the structure as drawn. The source made the active and inactive calls. The rule behind the calls is not given here.

Columns and labels:
[1] = target: Bifunctional dihydrofolate reductase-thymidylate synthase (Plasmodium falciparum K1) (UniProt P13922); assay: Inhibition constant for resistant mutant PfDHFR (Plasmodium falciparum dihydrofolate reductase); Inactive
In short: (§1)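 Recombinant wild-type or mutant PfDHFR, expressed in bacteria (induction at 20 °C for 20 h) and purified on methotrexate-Sepharose. Spectrophotometric assay in 50 mM TES pH 7.0, 75 mM β-mercaptoethanol, 1 mg/mL BSA, with 100 μM each H2-folate and NADPH. Started with enzyme (0.6–1 nM). […] Ki from IC50 = Ki(1+[S]/Km), assuming competitive binding.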

[2] = target: Bifunctional dihydrofolate reductase-thymidylate synthase (Plasmodium falciparum K1) (UniProt P13922); assay: Inhibition constant against wild-type PfDHFR (Plasmodium falciparum dihydrofolate reductase); Inactive; in short: as §1
[3] = target: Bifunctional dihydrofolate reductase-thymidylate synthase (Plasmodium falciparum K1, UniProt P13922, A16V); assay: Inhibition constant against PfDHFR (Plasmodium falciparum dihydrofolate reductase) with single A16V mutation
In short: (§2)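 Recombinant wild-type or mutant PfDHFR, expressed in bacteria (induction at 20 °C for 20 h) and purified on methotrexate-Sepharose. Spectrophotometric assay in 50 mM TES pH 7.0, 75 mM β-mercaptoethanol, 1 mg/mL BSA, with 100 μM each H2-folate and NADPH. Started with enzyme (0.6–1 nM). Ki from IC50 = Ki(1+[S]/Km), assuming competitive binding.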

[4] = target: Bifunctional dihydrofolate reductase-thymidylate synthase (Plasmodium falciparum K1, UniProt P13922, C59R/I164L/N51I/S108N); assay: Inhibition constant against PfDHFR (Plasmodium falciparum dihydrofolate reductase) with quadruple (N51I + C59R + S108N + I164L) mutations; in short: as §2
[5] = target: Bifunctional dihydrofolate reductase-thymidylate synthase (Plasmodium falciparum K1, UniProt P13922, A16V/S108T); assay: Inhibition constant against PfDHFR (Plasmodium falciparum dihydrofolate reductase) with double (A16V + S108T) mutations; in short: as §2
[6] = target: Bifunctional dihydrofolate reductase-thymidylate synthase (Plasmodium falciparum K1, UniProt P13922, S108T); assay: Inhibition constant against PfDHFR (Plasmodium falciparum dihydrofolate reductase) with single S108T mutation; in short: as §2
[7] = target: Bifunctional dihydrofolate reductase-thymidylate synthase (Plasmodium falciparum K1, UniProt P13922, C59R/I164L/S108N); assay: Inhibition constant against PfDHFR (Plasmodium falciparum dihydrofolate reductase) with triple (C59R + S108N + I164L) mutations; in short: as §2
[8] = target: Bifunctional dihydrofolate reductase-thymidylate synthase (Plasmodium falciparum K1, UniProt P13922); assay: Inhibition constant against wild-type PfDHFR (Plasmodium falciparum dihydrofolate reductase); in short: as §2
[9] = target: Bifunctional dihydrofolate reductase-thymidylate synthase (Plasmodium falciparum K1) (UniProt P13922); assay: Inhibition constant for PfDHFR (Plasmodium falciparum dihydrofolate reductase) with quadruple (N51I + C59R + S108N + I164L) mutations; Not active; in short: as §1
[10] = target: Bifunctional dihydrofolate reductase-thymidylate synthase (Plasmodium falciparum K1) (UniProt P13922); assay: Inhibition constant for PfDHFR (Plasmodium falciparum dihydrofolate reductase) with triple (C59R + S108N + I164L) mutations at a concentration of 100 uM; Not active; in short: as §1
[11] = target: Bifunctional dihydrofolate reductase-thymidylate synthase (Plasmodium falciparum K1) (UniProt P13922); assay: Inhibition constant for PfDHFR (Plasmodium falciparum dihydrofolate reductase) with double (A16V + S108T) mutations at a concentration of 100 uM; Not active; in short: as §1
[12] = target: Bifunctional dihydrofolate reductase-thymidylate synthase (Plasmodium falciparum K1) (UniProt P13922); assay: Inhibition constant for PfDHFR (Plasmodium falciparum dihydrofolate reductase) with single A16V mutation at a concentration of 100 uM; Not active; in short: as §1
[13] = target: Bifunctional dihydrofolate reductase-thymidylate synthase (Plasmodium falciparum K1) (UniProt P13922); assay: Inhibition constant for PfDHFR (Plasmodium falciparum dihydrofolate reductase) with single S108T mutation at a concentration of 100 uM; Not active; in short: as §1
[14] = target: Bifunctional dihydrofolate reductase-thymidylate synthase (Plasmodium falciparum K1) (UniProt P13922); assay: Inhibition constant against wild-type PfDHFR (Plasmodium falciparum dihydrofolate reductase) at a concentration of 100 uM; Not active; in short: as §1
[15] = target: Bifunctional dihydrofolate reductase-thymidylate synthase (Plasmodium falciparum K1) (UniProt P13922); assay: Inhibition constant for resistant mutant PfDHFR (Plasmodium falciparum dihydrofolate reductase) at 750 uM; Inactive; in short: as §1
[16] = target: Bifunctional dihydrofolate reductase-thymidylate synthase (Plasmodium falciparum K1) (UniProt P13922); assay: Inhibition constant against wild-type PfDHFR (Plasmodium falciparum dihydrofolate reductase) at 750 uM; Inactive; in short: as §1
[17] = Determined the solubility of the compound; assay type: ADME; conditions: read-out: S
[18] = target: Bifunctional dihydrofolate reductase-thymidylate synthase (Plasmodium falciparum K1) (UniProt P13922); assay: Inhibition constant for PfDHFR (Plasmodium falciparum dihydrofolate reductase) with single S108T mutation; Not active; in short: as §1
[19] = target: Bifunctional dihydrofolate reductase-thymidylate synthase (Plasmodium falciparum K1) (UniProt P13922); assay: Inhibition constant for PfDHFR (Plasmodium falciparum dihydrofolate reductase) with single A16V mutation; Not active; in short: as §1
[20] = target: Bifunctional dihydrofolate reductase-thymidylate synthase (Plasmodium falciparum K1) (UniProt P13922); assay: Inhibition constant for PfDHFR (Plasmodium falciparum dihydrofolate reductase) with triple (C59R + S108N + I164L) mutations; Not active; in short: as §1
[21] = target: Bifunctional dihydrofolate reductase-thymidylate synthase (Plasmodium falciparum K1) (UniProt P13922); assay: Inhibition constant for PfDHFR (Plasmodium falciparum dihydrofolate reductase) with double (A16V + S108T) mutations; Not active; in short: as §1
[22] = target: Bifunctional dihydrofolate reductase-thymidylate synthase (Plasmodium falciparum K1) (UniProt P13922); assay: Inhibition constant against wild-type PfDHFR (Plasmodium falciparum dihydrofolate reductase); Not active; in short: as §1

Sequence of Bifunctional dihydrofolate reductase-thymidylate synthase (Plasmodium falciparum K1, UniProt P13922, A16V) (P13922 whole entry A16V): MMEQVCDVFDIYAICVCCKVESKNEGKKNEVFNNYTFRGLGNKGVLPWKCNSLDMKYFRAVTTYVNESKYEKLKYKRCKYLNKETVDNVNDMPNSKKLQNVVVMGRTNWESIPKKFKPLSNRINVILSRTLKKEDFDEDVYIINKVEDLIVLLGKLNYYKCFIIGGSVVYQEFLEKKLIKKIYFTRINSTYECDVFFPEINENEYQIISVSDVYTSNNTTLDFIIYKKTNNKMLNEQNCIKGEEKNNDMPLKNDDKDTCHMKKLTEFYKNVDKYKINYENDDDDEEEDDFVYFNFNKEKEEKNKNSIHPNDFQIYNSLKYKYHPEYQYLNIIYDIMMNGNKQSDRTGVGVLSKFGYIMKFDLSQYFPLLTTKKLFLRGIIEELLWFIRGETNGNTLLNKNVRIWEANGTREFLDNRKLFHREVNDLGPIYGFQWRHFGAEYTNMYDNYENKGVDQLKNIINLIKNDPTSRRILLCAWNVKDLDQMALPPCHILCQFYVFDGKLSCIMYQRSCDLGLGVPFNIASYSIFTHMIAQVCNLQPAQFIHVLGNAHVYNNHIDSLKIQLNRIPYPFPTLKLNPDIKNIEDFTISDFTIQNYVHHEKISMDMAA
Sequence of Bifunctional dihydrofolate reductase-thymidylate synthase (Plasmodium falciparum K1, UniProt P13922, A16V/S108T) (P13922 whole entry, looked up, stated change not applied): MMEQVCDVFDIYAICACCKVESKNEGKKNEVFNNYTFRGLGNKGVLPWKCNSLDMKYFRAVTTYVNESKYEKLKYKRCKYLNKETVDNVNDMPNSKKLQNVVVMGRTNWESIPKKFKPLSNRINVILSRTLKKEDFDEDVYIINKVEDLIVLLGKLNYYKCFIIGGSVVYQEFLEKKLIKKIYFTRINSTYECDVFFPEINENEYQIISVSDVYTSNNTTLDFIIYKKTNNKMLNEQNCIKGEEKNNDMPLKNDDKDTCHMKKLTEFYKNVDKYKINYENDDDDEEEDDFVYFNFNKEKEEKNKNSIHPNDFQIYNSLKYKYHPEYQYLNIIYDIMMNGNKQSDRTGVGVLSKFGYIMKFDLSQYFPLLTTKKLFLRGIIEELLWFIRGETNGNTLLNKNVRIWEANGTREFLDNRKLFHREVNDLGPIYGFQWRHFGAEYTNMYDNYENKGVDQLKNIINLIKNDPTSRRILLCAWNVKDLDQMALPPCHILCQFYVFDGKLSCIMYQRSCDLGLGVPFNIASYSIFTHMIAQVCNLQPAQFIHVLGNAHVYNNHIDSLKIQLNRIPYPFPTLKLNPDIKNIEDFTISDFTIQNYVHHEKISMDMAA
Sequence of Bifunctional dihydrofolate reductase-thymidylate synthase (Plasmodium falciparum K1, UniProt P13922, C59R/I164L/N51I/S108N) (P13922 whole entry, looked up, stated change not applied): as above
Sequence of Bifunctional dihydrofolate reductase-thymidylate synthase (Plasmodium falciparum K1, UniProt P13922, S108T) (P13922 whole entry, looked up, stated change not applied): as above
Sequence of Bifunctional dihydrofolate reductase-thymidylate synthase (Plasmodium falciparum K1, UniProt P13922, C59R/I164L/S108N) (P13922 whole entry, looked up, stated change not applied): as above
Sequence of Bifunctional dihydrofolate reductase-thymidylate synthase (Plasmodium falciparum K1, UniProt P13922) (P13922 whole entry): as the sequence (P13922 whole entry, looked up, stated change not applied) above
Sequence of Bifunctional dihydrofolate reductase-thymidylate synthase (Plasmodium falciparum K1) (P13922 whole entry, looked up): as the sequence (P13922 whole entry, looked up, stated change not applied) above

Compound | Ki [3] | Ki [4] | Ki [5] | Ki [6] | Ki [7] | Ki [8] | other results
N=c1nc(N)nc(Nc2ccccc2)n1-c1ccccc1 |  |  |  |  |  |  | IA [1]: inactive; IA [2]: inactive
C/C(=N\N=C(/N)S)c1ccc(Oc2c(Cl)cncc2Cl)cc1 | 0.7 µM | 1.5 µM | 2.1 µM | 1 µM | 0.6 µM | 0.9 µM | 
NNc1nc2ccccc2nc1NN | 3.4 µM | 9.7 µM | 11.4 µM | 0.8 µM | 2.7 µM | 3.6 µM | 
NC1=NC(c2ccccc2)C(C(=O)c2ccccc2)N1 (stereo not drawn) |  |  |  |  |  |  | NA [9]: inactive; NA [10]: inactive; NA [11]: inactive; NA [12]: inactive; NA [13]: inactive; NA [14]: inactive
COC(=O)c1sccc1-c1ccc(/C(C)=N/NC(N)=O)o1 | 15.3 µM | 16 µM | 19.7 µM | 4.2 µM | 7.5 µM |  | 
Cc1nc(S)nc(O)c1Cc1c(F)cccc1Cl |  |  |  |  |  |  | IA [15]: inactive; IA [16]: inactive
Nc1nccc(-c2csc(COc3ccc(Cl)cc3)n2)n1 |  |  |  |  |  |  | solubility [17]: 25 µM (≈ 7.97 µg/mL)
N/C(=N/O)c1ccc(Oc2c(Cl)cncc2Cl)cc1 | 23.6 µM | 27.8 µM | 6.2 µM | 16 µM | 24.4 µM | 25.2 µM | 
N=C(NO)c1ccc(Oc2cc(Cl)cc(Cl)c2)c([N+](=O)[O-])c1 | 36.8 µM | 32.6 µM | 9.8 µM | 4.2 µM | 22.2 µM |  | 
N/N=C(\S)Nc1ccc(OCc2ccccc2)cc1 | 15.4 µM | 26.5 µM | 55.6 µM | 5.2 µM | 13.4 µM | 13.7 µM | 
C/N=C(\S)NNC(=O)c1cccn(Cc2cccc(Cl)c2)c1=O | 5.9 µM | 19.4 µM | 13.6 µM | 1.8 µM | 7.1 µM | 11.3 µM | 
CNC(=O)Nc1ccc(Cc2ccc(NC(=O)NC)cc2)cc1 |  |  |  |  |  |  | NA [9]: inactive; NA [18]: inactive; NA [19]: inactive; NA [20]: inactive; NA [21]: inactive; NA [22]: inactive
NC(=O)NC(=O)Cc1ccccc1 |  |  |  |  |  |  | NA [9]: inactive; NA [18]: inactive; NA [19]: inactive; NA [20]: inactive; NA [21]: inactive; NA [22]: inactive
Sc1nnc(-c2ccccc2)c(-c2ccccc2)n1 |  |  |  |  |  |  | IA [1]: inactive; IA [2]: inactive
N/C(=N\O)c1cccc(CS(=O)(=O)c2ccc(Cl)cc2)c1 | 38 µM | 34.5 µM | 106 µM | 30 µM | 105 µM | 102 µM | 
C=CCNC(=S)NNC(=O)c1cccn(Cc2cccc(Cl)c2)c1=O | 13 µM | 10.6 µM | 17 µM | 1.7 µM | 10 µM | 15.2 µM | 
CC1(C)N=C(N)N=C(N)N1c1ccc(Cl)cc1 [CYCLOGUANIL] | 0.57 µM | 0.73 µM | 2.13 µM | 0.0016 µM | 1.14 µM |  | 
Oc1nnc(-c2ccccc2)c(-c2ccccc2)n1 |  |  |  |  |  |  | IA [1]: inactive; IA [2]: inactive
NC(=O)Nc1ccc(Oc2ncc(C(F)(F)F)cc2Cl)cc1 |  |  |  |  |  |  | NA [9]: inactive; NA [18]: inactive; NA [19]: inactive; NA [20]: inactive; NA [21]: inactive; NA [22]: inactive
NC(=S)N/N=C/c1ccccc1 [PHENYLTHIOSEMICARBAZONE] | 29.6 µM | 37.2 µM | 50 µM | 9 µM | 28.9 µM | 23.6 µM | 
N=C(S)N/N=C/c1ccc(Oc2ncc(C(F)(F)F)cc2Cl)cc1 | 6.8 µM | 9.3 µM | 34 µM | 2.3 µM | 12.5 µM |  | 
NC(=O)Nc1ccc(Cc2ccc(NC(N)=O)cc2)cc1 |  |  |  |  |  |  | NA [9]: inactive; NA [18]: inactive; NA [19]: inactive; NA [20]: inactive; NA [21]: inactive; NA [22]: inactive
N=C(NO)c1ccc(CNC(=O)c2ccc(Cl)cc2)cc1 | 58 µM | 36.6 µM | 57 µM | 12.3 µM | 93 µM | 77.2 µM | 
